# Published values from different studies.
# Each line is one published result; the experiments were not run side by side.
# Target: Ephrin type-A receptor 8 (EPHA8, Homo sapiens, UniProt P29322)
# Sequence (P29322 1-1005, as in one of the studies): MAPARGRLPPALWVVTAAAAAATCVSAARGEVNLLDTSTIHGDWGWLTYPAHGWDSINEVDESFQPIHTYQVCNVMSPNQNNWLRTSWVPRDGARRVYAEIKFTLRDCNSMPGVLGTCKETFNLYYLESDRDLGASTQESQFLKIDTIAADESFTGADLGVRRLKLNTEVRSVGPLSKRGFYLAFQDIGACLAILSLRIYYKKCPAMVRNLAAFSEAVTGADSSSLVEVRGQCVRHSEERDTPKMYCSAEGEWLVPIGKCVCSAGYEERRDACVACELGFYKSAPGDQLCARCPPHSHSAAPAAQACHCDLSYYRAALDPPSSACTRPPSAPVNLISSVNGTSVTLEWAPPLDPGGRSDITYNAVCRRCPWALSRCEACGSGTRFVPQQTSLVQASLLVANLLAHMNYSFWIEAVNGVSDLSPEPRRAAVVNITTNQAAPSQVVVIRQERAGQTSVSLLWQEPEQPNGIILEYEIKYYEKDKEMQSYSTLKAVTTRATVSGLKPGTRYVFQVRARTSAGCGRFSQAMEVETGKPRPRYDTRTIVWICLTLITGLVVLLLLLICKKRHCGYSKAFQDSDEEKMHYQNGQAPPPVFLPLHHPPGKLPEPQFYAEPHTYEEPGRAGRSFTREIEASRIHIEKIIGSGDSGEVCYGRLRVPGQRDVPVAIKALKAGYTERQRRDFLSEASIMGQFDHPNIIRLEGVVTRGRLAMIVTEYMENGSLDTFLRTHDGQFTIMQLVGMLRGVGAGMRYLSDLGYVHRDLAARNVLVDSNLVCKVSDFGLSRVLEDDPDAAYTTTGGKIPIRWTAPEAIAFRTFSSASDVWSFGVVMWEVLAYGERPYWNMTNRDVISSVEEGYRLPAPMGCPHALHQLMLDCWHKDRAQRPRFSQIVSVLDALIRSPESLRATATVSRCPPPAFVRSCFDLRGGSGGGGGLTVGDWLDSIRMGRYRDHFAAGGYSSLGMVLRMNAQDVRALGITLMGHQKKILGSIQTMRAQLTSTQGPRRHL
Compound,assay,setting,remaining binding [%]
O=C(c1ccc(Nc2ncc(Cl)c(-c3cc4ccccc4s3)n2)cc1)N1CCC(N2CCCC2)CC1,"binding, competition with immobilised ligand",1 µM,83
C[C@@H]1CN(c2cc(-c3n[nH]c4ccc(OC5(C)CC5)cc34)ncn2)C[C@H](C)O1,"cell-free assay, competition with immobilised ligand",0.1 µM,82
O=C(c1ccc(Nc2nccc(-c3cc4ccccc4s3)n2)cc1)N1CCC(N2CCCC2)CC1,"binding, competition with immobilised ligand",1 µM,100
C[C@H](c1ccnc(Nc2nc3ccc(-c4cc(N(C)C)ncn4)cc3[nH]2)c1)N1CCN(C(=O)CC(F)(F)F)CC1,"cell-free assay, competition with immobilised ligand",0.1 µM,100
N[C@@H]1CCN(c2nccc(-c3cnn4ncccc34)n2)C1,binding,1 µM,100
O=c1nc(-c2ccccn2)sc2ccccc12,"cell-free assay, competition with immobilised ligand",1 µM,78
Cc1cnc(Nc2ccc(C(=O)N3CCC(N4CCCC4)CC3)cc2)nc1-c1cc2ccccc2s1,"binding, competition with immobilised ligand",1 µM,100
COc1ncc2cc3ccccc3nc2c1C#N,"cell-free assay, competition with immobilised ligand",5 µM,94
O=C(NCC1CCOCC1)c1n[nH]cc1NC(=O)c1c(F)cccc1F,"binding, competition with immobilised ligand",1 µM,100
C=CC(=O)N1CCC(C(=O)NCC(=O)N2CCN(c3nc(-c4cnc(N)nc4C(F)F)nc(N4CCOCC4)n3)CC2)CC1,"binding, competition with immobilised ligand",1 µM,100
COc1ccnn2ncc(-c3ccnc(N(C)C)n3)c12,binding,1 µM,100
CC1=C(C#N)C(c2ccc3c(c2)c(NC(=O)c2ccccc2C)nn3C)C(C#N)=C(C)N1,"cell-free assay, competition with immobilised ligand",1 µM,100
c1cncc(-c2cccc(Nc3nccc(NC4CCCCC4)n3)c2)c1,"binding, competition with immobilised ligand",10 µM,100
Cc1noc([C@H]2C[C@@H](c3ccc(C(F)(F)F)cc3)CN(C(=O)N3CCS(=O)(=O)C3)C2)n1,"cell-free assay, competition with immobilised ligand",1 µM,100
CN(C)c1nccc(-c2cnc3ncccn23)n1,binding,1 µM,79
CNC(=O)[C@@H]1CC[C@@H](n2c(-c3ccc4cnccc4c3)nc3ccc(C(=O)NCc4cccc(C(N)=O)c4)cc32)C1,"binding, competition with immobilised ligand",1 µM,91
CN(C)c1ncc(F)c(-c2cnn3ncccc23)n1,binding,1 µM,100
NS(=O)(=O)c1cc(NC(=O)C2(c3ccccc3Cl)CC2)ccc1Oc1cccc(Cl)c1,"cell-free assay, competition with immobilised ligand",1 µM,80
CC1CCCN1c1nccc(-c2cnn3ncccc23)n1 (centres unmarked),binding,1 µM,100
FC(F)(F)Oc1cccc(-c2cnc3ccc(-c4ccncc4)nn23)c1,"cell-free assay, competition with immobilised ligand",5 µM,91
